From ChEMBL document CHEMBL4007453, “Identification of Non-Nucleoside Inhibitors of the Respiratory Syncytial Virus Polymerase Complex” (J Med Chem, 2017)
pEC50: −log10 of the molar value. In brackets after ≈: the same amount, converted by molar mass. Several values for one entry are separate records, joined by “and”; a condition that tells them apart may be missing. Equal values may be shown once.

Experiments:
Liver [1] = experiment: Half life in mouse liver S9 fraction at 1 uM by LC-MS analysis; assay type: ADME, tissue-based; conditions: s9, 1 µM
In short: (§1)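 Test article at 1 µM final was incubated in triplicate at 37°C with shaking (150 rpm) with mouse or human liver S9 or microsomes (0.5 mg total protein), with Phase I oxidation and Phase II glucuronidation cofactors. Cofactor-free and microsome-free controls were run, sampled only at 0 and 120 min. Other sampling was at 0, 15, 30, 60 and 120 min into organic internal standard solution.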

Plasma [2] = experiment: Half life in mouse plasma at 1 uM by LC-MS analysis; assay type: ADME, cell-free
Liver [3] = experiment: Half life in human liver microsomes at 1 uM by LC-MS analysis; assay type: ADME, microsome; in short: as §1
Plasma [4] = experiment: Half life in human plasma at 1 uM by LC-MS analysis; assay type: ADME, cell-free
Liver [5] = experiment: Half life in human liver S9 fraction at 1 uM by LC-MS analysis; assay type: ADME, tissue-based; conditions: s9, 1 µM; in short: as §1
BEAS-2B = experiment: Cytotoxicity against human BEAS2B cells after 48 hrs by PrestoBlue staining based fluorescence assay; assay type: cell-based
In short: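 Uninfected BEAS-2B cells were exposed to compound for 48 h at 37°C. PrestoBlue was added and incubated 90 min at 37°C, then fluorescence was read (ex 560 nm, em 590 nm). Cytotoxic was defined as metabolic activity <70% of vehicle control. Highest concentration assessed for cytotoxicity was 90 µM, and CC50 came from four-parameter variable slope regression.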

[6] = Selectivity index, ratio of CC50 for human BEAS2B cells to EC50 for inhibition of recombinant mkate-tagged-Respiratory syncytial virus-A2-L19F RNA-dependent RNA polymerase complex D489E mutant in human BEAS2B cells infected with Respiratory syncytial virus-A2-L19F; assay type: toxicity, cell-based; conditions: read-out: Ratio CC50/EC50
In short: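 SI is CC50/EC50 in BEAS-2B cells. EC50 came from reporter RSV dose-response, 3-fold dilutions, top 10 µM. […] Both values from four-parameter variable-slope regression.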

[7] = Aqueous solubility of the compound in phosphate buffered saline at pH 7.4 after 90 mins by laser nephelometric method; assay type: physicochemical
In short: (§2)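 Stocks of 30 mg/mL in DMSO were serially diluted in DMSO, then into buffer to final 300 down to 1.5 µg/mL at 1% final DMSO. Diluent was PBS for pH 7.4 and citrate buffer for pH 3 and 5. Plates stood 90 min at ambient temperature. Forward-scatter laser nephelometry gave the concentration at which precipitation began.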

[8] = Aqueous solubility of the compound in citrate buffer at pH 5 after 90 mins by laser nephelometric method; assay type: physicochemical; in short: as §2
[9] = Aqueous solubility of the compound in citrate buffer at pH 3 after 90 mins by laser nephelometric method; assay type: physicochemical; in short: as §2
[10] = Inhibition of recombinant Respiratory syncytial virus-A2-L19F RNA-dependent RNA polymerase complex D489E mutant transfected with firefly luciferase gene at SMASh domain in human BEAS2B cells infected with Respiratory syncytial virus-A2-L19F assessed as reduction in viral replication measured after […] by bioluminescence assay; assay type: cell-based
In short: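 BEAS-2B cells (1.5×10^4/well) received 3-fold serial compound dilutions prepared in three repeats (top concentration 10 µM) and were infected with firefly-luciferase/SMASh reporter RSV-A2-L19F D489E (MOI 0.1). Luminescence was converted to % inhibition against four-replicate positive and negative controls per plate. EC50 came from four-parameter variable-slope regression.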

Liver [11] = experiment: Drug metabolism in mouse liver microsomes assessed as 5-(3-Methylfuran-2-carbonyl)-5,6,7,8-tetrahydro-4H-pyrazolo-[1,5-a][1,4]diazepine-2-carboxylic Acid formation at 1 uM by LC-MS analysis; assay type: ADME, microsome
Liver [12] = experiment: Half life in mouse liver microsomes at 1 uM in presence of NADPH by LC-MS analysis; assay type: ADME, microsome; in short: as §1
Liver [13] = experiment: Half life in mouse liver microsomes at 1 uM in absence of NADPH by LC-MS analysis; assay type: ADME, microsome; in short: as §1
[14] = tested on: Respiratory syncytial virus; experiment: Inhibition of recombinant mkate-tagged-Respiratory syncytial virus-A2-L19F RNA-dependent RNA polymerase complex D489E mutant in human BEAS2B cells infected with Respiratory syncytial virus-A2-L19F assessed as reduction in RSV-N mRNA level measured after 20 hrs by RT-qPCR analysis; assay type: cell-based
In short: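 Cells infected with mKate recRSV-A2-L19F (MOI 3 particles/cell) and exposed to compound at 0.1–10 µM, or DMSO, at 37°C for 20 h. RT-qPCR of RSV N mRNA, with melt-curve check. ΔΔCT calculated against GAPDH and normalised to DMSO controls. Three independent experiments, each in duplicate; mean ± SD.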

[15] = tested on: Vesicular stomatitis virus; experiment: Antiviral activity against Vesicular stomatitis virus assessed as reduction in viral replication measured after […] by bioluminescence assay; assay type: functional
[16] = Antiviral activity against influenza A virus (A/WSN/1933(H1N1)) infected in MDCK cells assessed as reduction in viral replication measured after […] by bioluminescence assay; assay type: functional, cell-based
[17] = Inhibition of recombinant mkate-tagged-Respiratory syncytial virus-A2-L19F RNA-dependent RNA polymerase D489E mutant in human BEAS2B cells infected with Respiratory syncytial virus-A2-L19F assessed as reduction in progeny release measured after 48 hrs postinfection by fluorescence assay based progeny virus yield-based dose-response assay; assay type: cell-based; conditions: BEAS-2B
In short: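 Cells in 12-well format infected with mKate-expressing recRSV-A2-L19F (MOI 0.05 particles/cell) in the presence of serial compound dilutions at 37°C. Cell-associated progeny harvested 48 h post-infection and released by one freeze/thaw cycle. Titres determined by TCID50 titration. Two repeats; EC50 derived by regression.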

[18] = tested on: Respiratory syncytial virus; experiment: Inhibition of Respiratory syncytial virus-A2-L19F RNA-dependent RNA polymerase complex D489E mutant in human BEAS2B cells infected with Respiratory syncytial virus-A2-L19F by firefly luciferase reporter-based RSV minigenome assay; assay type: cell-based
Liver [19] = experiment: Half life in mouse liver microsomes at 1 uM by LC-MS analysis; assay type: ADME, microsome; in short: as §1
[20] = human respiratory syncytial virus, A2-L19F, BEAS-2B, 40 min

Compound	t1/2 (Liver [1])	t1/2 (Liver [3])	CC50 (BEAS-2B)	selectivity ratio [6]	solubility kinetic at 1.5 h [7]	solubility kinetic at 1.5 h [8]	solubility kinetic at 1.5 h [9]	pEC50 [10, 20]	other results
Cc1ccoc1C(=O)N1CCCn2nc(C(=O)Nc3ccccc3F)cc2C1	0.183 h	5.3 h	1.1 µM	22	0.03 mg/mL (≈ 78.5 µM)	0.051 mg/mL (≈ 133 µM)	0.075 mg/mL (≈ 196 µM)	7.30	t1/2 (Plasma [2]): 2.4 h; t1/2 (Plasma [4]): > 24 h; t1/2 (Liver [5]): 7 h
Cc1ccoc1C(=O)N1CCCn2nc(C(=O)Nc3ccccc3)cc2C1	0.25 h	4.7 h	8.3 µM	40	0.063 mg/mL (≈ 173 µM)	0.075 mg/mL (≈ 206 µM)	0.074 mg/mL (≈ 203 µM)	–	Drug metabolism (Liver [11]): Metabolite_Detected; t1/2 (Liver [12]): 0.25 h; t1/2 (Liver [13]): 0.25 h; inhibition [14]: Dose-dependent effect; pEC50 [10]: 6.68 to 6.70 and 6.08; pEC50 [15]: < 4.70; pEC50 [16]: < 4.70; pEC50 [17]: 6.27; inhibition [18]: Dose-dependent effect
Cc1ccoc1C(=O)N1CCCn2nc(C(=O)Nc3ccc(F)cc3Cl)cc2C1	–	3.6 h	30 µM	500	–	–	–	7.22	t1/2 (Liver [19]): 4 min
